# Shown are actives, neighbours in structure and some others; about 10% of the full set was active somewhere.
# WT yeast gro inh: growth inhibition of WT yeast, mitochondrial fusion screen | mitochondrial fusion phenotypic screen, WT strain | inhibition, % at 10 µM | actives 2.1% (n = 190,000) | AID 1362; in the data active = inhibition above about 58%; tested in S. cerevisiae
# Diaph act CS: activates diaphorase or chemically reduces, flagging diaphorase assay artifacts. Diaphorase/resazurin coupled assay, resorufin fluorescence, 16 min; active compounds read high; 1 = vehicle wells, 0 = NADH-free wells. AID 1229. actives 0.005% (n = 190,000). activation factor at 20 µM;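 active = diaphorase activity raised at least twofold by the compound at 20 µM; inactive = activation factor below 2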
#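 Measured by – red resorufin fluorescence at 544/590 nm excitation/emission · Test system – Clostridium kluyveri diaphorase, purified enzyme · Incubation – reaction time 16 min, room temperature · Buffer or medium – 50 mM HEPES pH 7.4 with 4.542 mM MgCl2, 0.005% Tween 20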
# Lmaj promast: inhibitors of Leishmania major promastigote growth; AID 1063; actives 9% (n = 200,000); Leishmania major promastigotes, resazurin fluorescence viability; inhibition, % at 10 µM; in the data active = inhibition above about 50%;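 also: promastigotes grown with compound for 44 hours at 28 °C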
# PMI activator: activators of human phosphomannose isomerase | actives 0.005% (n = 190,000) | purified human PMI, coupled resazurin fluorescence, 20 min; active compounds read high; 1 = vehicle control, 0 substrate-free wells | activation factor at 20 µM | P34949;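 active = activation factor of 2 or more at 20 µM, relative to plate controls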
# Target sequence (P34949 whole entry, looked up): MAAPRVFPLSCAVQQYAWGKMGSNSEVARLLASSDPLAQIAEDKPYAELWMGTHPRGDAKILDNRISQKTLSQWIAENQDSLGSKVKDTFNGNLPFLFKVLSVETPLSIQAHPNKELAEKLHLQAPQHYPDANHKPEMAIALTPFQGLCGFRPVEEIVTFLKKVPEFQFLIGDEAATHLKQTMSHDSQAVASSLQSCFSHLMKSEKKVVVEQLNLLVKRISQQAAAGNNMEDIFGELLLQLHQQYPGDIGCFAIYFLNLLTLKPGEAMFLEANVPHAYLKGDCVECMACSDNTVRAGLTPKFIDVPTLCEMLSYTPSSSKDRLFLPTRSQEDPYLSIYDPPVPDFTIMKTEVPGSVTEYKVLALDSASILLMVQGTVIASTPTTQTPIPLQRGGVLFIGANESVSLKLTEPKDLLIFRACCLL
# PMI act hi M6P: PMI (human) activation, high substrate; P34949; coupled PMI enzyme assay, resazurin fluorescence, 20 min; active compounds read high; 1 = untreated enzyme, 0 = substrate-free blank; activation factor at 20 µM; actives 0.34% (n = 190,000);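 active = activation factor of 2 or more at 20 µM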
#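 Test system: human PMI in coupled enzyme assay; Input: PMI at 15 ng/mL final; Medium: HEPES buffer, pH 7.4; Schedule: 20 min incubation at room temperature; Technique: resorufin fluorescence at Ex 544/Em 590 nm; Compound: 20 µM single dose; Probe or stimulus: Near-saturating mannose-6-phosphate, 1.0 mM.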
# Starred values were filed as active, the others as inactive; / = no result shown.
SMILES,WT yeast gro inh,Diaph act CS,Lmaj promast,PMI activator,PMI act hi M6P
CC1CC(N(C(=O)c2ccccc2Cl)c2ccccc2)c2ccccc2N1 (centres undefined),67.1*,0.8,12.5,0.8,0.9
C=CCOc1ccc(CNc2ccc(NC(=O)CC(C)C)cc2)cc1OC,0.5,0.9,19.0,1,0.9
CCOC(=O)c1sc(Nc2nc3c(OC)cccc3s2)cc1C,53.3,0.8,69.0*,0.8,0.8
O=C(CSc1nnc(-c2ccccc2)c(-c2ccccc2)n1)N1CCc2ccccc21,10.1,1,56.7*,0.9,0.9
OC1CCCN(c2c3c(nc4cc(-c5cccc(F)c5)nn24)CCCC3)C1 (centres undefined),69.4*,0.8,28.6,0.9,0.9
COC(=O)c1ccsc1-n1cc(C#N)c(=O)n(C)c1=O,-15.3,1,-5.5,1.1,1.1
CCCNC(=O)NCCC12CC3CC(CC(C3)C1)C2,2.4,0.9,45.5,1,0.9
CCOC(=O)c1ccc(NC(=O)/C=C/c2cccs2)cc1,19.9,0.8,14.3,0.8,0.9
COc1cccc(-c2csc(N3CCN(CC(=O)NNC(=O)c4ccco4)CC3)n2)c1,-8.2,0.9,-3.4,1,1.1
CSc1ccc(CNc2ccc(C)cc2)cc1,-26.2,0.9,99.9*,0.9,0.9
OC(CNCC1COc2ccccc2O1)COCc1cccs1 (centres undefined),-3.7,1,92.1*,1.1,1.2
Cc1cc(C(=O)CCl)c(C)n1CCc1ccc(F)cc1,3.5,0.9,100.4*,1.2,1.1
COc1ccc(/C=C2/CCc3ccccc3C2=O)cc1CN1CCOCC1,-4.8,0.8,82.4*,0.8,0.6
CC(C)(C)c1ccc(OCC(=O)NCc2ccco2)cc1,15.0,0.9,70.8*,1.1,1
CN1CCN(CCCNC(=O)c2cc3c(-c4ccc(Cl)cc4)nn(C)c3s2)CC1,13.0,1,100.2*,1,0.9
CCOC(=O)c1cc(-c2ccccc2)n(CC(=O)Nc2ccc(OCC)cc2)c1C,4.5,0.9,-8.2,1,1
CC(C)Cc1nc(N2CCN(C(=O)c3ccco3)CC2)c(C#N)c2c1CCC2,-2.7,0.8,51.2*,0.8,0.9
CC(=O)NN1C(=O)/C(=C/c2ccc(C(C)C)cc2)SC1=S,4.8,0.9,-6.3,0.8,1
O=S(=O)(c1ccc2c(c1)OCCO2)N1CCC(n2cnc3cc(F)ccc32)CC1,11.2,0.8,68.7*,0.9,0.9
O=C(NCCc1ccccc1)C1CCN(C2CCN(C(=O)CC3=CCCCC3)CC2)CC1,-1.3,0.9,-1.4,0.9,0.9
C/C(=N\Nc1ccc(C(F)(F)F)cn1)c1ccc(S(=O)(=O)NCc2ccco2)cc1,17.7,0.9,75.0*,1,0.9
COc1cccc2sc(Nc3nc(-c4cc5ccccc5oc4=O)cs3)nc12,-1.8,0.7,6.0,0.8,0.8
COc1ccccc1NC(=O)C1=C(C)Nc2nnnn2C1c1ccccn1 (centres undefined),/,1.1,85.5*,1,1.1
COc1ccc2cc(CN(CC3CCCO3)S(=O)(=O)c3ccccc3Cl)c(=O)[nH]c2c1 (centres undefined),-11.0,1,6.9,1,1
CCN(CC)CCCNC(=O)c1cc2c(-c3ccc(Cl)cc3)nn(C)c2s1,2.4,1.1,100.5*,0.9,0.9
SMILES,WT yeast gro inh,Diaph act CS,Lmaj promast,PMI activator,PMI act hi M6P
Cc1ccc(/C(=N/Nc2nc3ccccc3s2)C2=C(O)c3ccccc3C2=O)cc1,24.0,0.9,2.4,0.9,0.9
N#Cc1cc2c([nH]c1=S)CCCC2,0.4,1.4,-6.5,1.8,2*
Cc1cc(OCC(=O)NC(C)C)cc(C)c1Cl,-16.5,0.9,1.6,1,1
CCCOc1ccc(-c2nc(C#N)c(N3CCC(C(N)=O)CC3)o2)cc1,94.2*,0.8,0.9,0.9,1
CC(Sc1nc2ccccc2s1)C(=O)N1CCOCC1 (centres undefined),7.8,0.9,-7.2,1.1,1.1
COc1ccc(C(=O)NCS(=O)(=O)c2ccc(C)cc2)cc1,16.6,0.9,-7.1,1,1
CCOC(=O)N1CCN(C(=O)/C=C/c2cccc([N+](=O)[O-])c2)CC1,5.0,0.9,-4.5,1,1
CN(C)CCCN(C(=O)c1ccc2c(c1)CCCC2)c1nc2ccc(F)cc2s1,86.7*,0.9,73.5*,1,1
COCc1cc(C)nc(N/N=C/c2ccc(-c3cc(C(=O)O)ccc3Cl)o2)c1C#N,-2.5,0.8,-4.9,1.2,1.1
COc1ccc(OC)c(-c2cc(C(=O)Nc3c(C)nn(Cc4ccccc4Cl)c3C)no2)c1,37.1,0.8,52.2*,0.9,0.9
CN1CCN(S(=O)(=O)c2ccc(NC(=O)Nc3cccc(Cl)c3)cc2)CC1,-4.8,0.9,98.1*,0.8,0.8
CCN(N=Nc1cccc([N+](=O)[O-])c1)c1cccc([N+](=O)[O-])c1,22.4,0.9,-4.2,0.9,0.9
CC(C)N1C/C(=C/c2cccnc2)C(=O)/C(=C/c2cccnc2)C1,4.7,0.9,100.4*,0.9,1
O=C(Cc1ccccc1)Nc1ccc2oc(=O)ccc2c1,8.7,0.9,-8.7,0.9,0.9
c1ccc(N/N=C(\Cc2nc3ccccc3[nH]2)c2ccccc2)cc1,72.0*,0.9,9.2,1.8,2.9*
CCCNC(=O)[C@H](Cc1c[nH]c2ccccc12)NC(=O)c1ccccc1Cl,-1.4,0.9,0.5,0.9,1
O=C(c1ccccc1Sc1c(Cl)cccc1[N+](=O)[O-])N1CCOCC1,-2.3,0.9,-3.0,0.9,1

# Source: PubChem BioAssay (several laboratories)
